Laboratory results taken from publication PMC2718708 (Bioorganic & medicinal chemistry, 2008).
Entries after “also recorded” stand apart in the source; their conditions may differ. Where a SMILES comes first, the peptide text is derived from it. [ ]: non-standard residue; d: D form. Nle = CCCC[C@H](N)C(=O)O

Key:
p53 in U2OS cells = type: cell-based, human; details: U2OS co-transfected with p53 and Hdm2; 8 h; 50 µM ALLN or 3–15 µM 5
[1] = system: p53 and Hdm2 in RPE cells; test: Cellular p53 and Hdm2 levels in RPE cells by immunoblotting; details: for effect on cellular p53 and Hdm2 levels: 1–10 µM, immunoblotting; for effect on cellular p53 and Hdm2 levels / concentration exhibiting greatest increase in p53 and Hdm2: 8 h; for concentration exhibiting greatest increase in p53 and Hdm2: similar to 50 µM ALLN
Hdm2 [2] = molecular target: T1, Hdm2 (Homo sapiens, UniProt Q00987); test: Hdm2 electrochemiluminescence assay; type: biochemical; details: for activity in Hdm2 assay: isolated from Hdm2-inhibitory fractions
T1 sequence (Q00987 whole entry): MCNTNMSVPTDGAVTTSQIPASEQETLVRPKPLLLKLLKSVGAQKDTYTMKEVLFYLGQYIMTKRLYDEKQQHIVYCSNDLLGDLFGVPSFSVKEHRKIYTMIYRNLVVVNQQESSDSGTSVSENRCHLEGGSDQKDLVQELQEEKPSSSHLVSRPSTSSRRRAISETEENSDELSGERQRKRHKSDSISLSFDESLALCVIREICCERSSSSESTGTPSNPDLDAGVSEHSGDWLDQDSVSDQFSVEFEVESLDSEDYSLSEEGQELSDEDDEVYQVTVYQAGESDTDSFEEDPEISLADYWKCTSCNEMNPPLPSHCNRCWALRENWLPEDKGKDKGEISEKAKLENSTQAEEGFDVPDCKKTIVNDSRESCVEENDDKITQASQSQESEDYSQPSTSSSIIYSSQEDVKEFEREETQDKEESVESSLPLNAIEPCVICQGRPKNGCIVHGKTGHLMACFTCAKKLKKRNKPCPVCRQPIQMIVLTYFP

[3] = system: Hdm2 in p53^−/−mdm2^−/− mouse embryo fibroblasts; type: cell-based; details: 10 µM, 8 h; Hdm2 under p53-independent CMV promoter
[4] = Stability of the compound observed while conducting experiments; type: physicochemical
[5] = system: p53 in HCT116 colon carcinoma cells; test: ALLN-induced ubiquitylated p53 in HCT116 cells expressing wild-type p53; type: cell-based, human; details: treatment with both 5 and ALLN; data not shown
[6] = system: U2OS-pG13 cells (p53-responsive luciferase reporter); test: p53-responsive luciferase reporter assay in U2OS-pG13 cells; type: cell-based, human; details: 1–10 µM, 22 h
In short: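 U2OS-pG13 cells carry endogenous wild-type p53 and a stably expressed p53-responsive luciferase reporter (pG13). They were incubated for 22 h with test compound at 1–10 µM, with adriamycin at 1 µg/ml as reference. Cells were lysed in reporter lysis buffer and spun at 14,000 g for 20 min. Supernatant luciferase was read as RLU. Values are mean and standard deviation of three independent experiments.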

RPE cells = test: Cell death by trypan blue exclusion, parental RPE cells; type: cell-based, human; details: 3–25 µM, 17 h
RPE-E1A cells = test: Cell death by trypan blue exclusion, RPE-E1A cells; type: cell-based, human; details: 3–25 µM, 17 h
C8 cells [7] = test: Cell death by trypan blue exclusion, wild-type p53 MEFs; type: cell-based, mouse; details: 5–20 µM, 20 h
A9 cells = test: Cell death by trypan blue exclusion, p53-deficient MEFs; type: cell-based, mouse; details: 5–20 µM, 20 h
C8 cells [8] = test: PARP cleavage by immunoblotting, C8 cells; type: cell-based, mouse; details: 5–20 µM, 14 h
[9] = system: HCT116-p53^+ and HCT116-p53^− cells; test: Killing of HCT116-p53+ compared to HCT116-p53- cells; type: cell-based, human; details: HCT116-p53+ vs HCT116-p53−; data not shown
Hdm2 [10] = molecular target: T1, Hdm2; details: cited from earlier work

SMILES: CCCC[C@@H](C=O)NC(=O)[C@H](CC(C)C)NC(=O)[C@H](CC(C)C)NC(C)=O [ALLN, N-acetyl-leucyl-leucyl-norleucinal, reference compound] (Ac-Leu-Leu-[Nle]-aldehyde)
- effect on p53 degradation / p53 level (p53 in U2OS cells): accumulation of p53
- ubiquitylated forms of p53 (p53 in U2OS cells): higher molecular weight forms of the protein indicative of ubiquitylation

SMILES: COc1cc(CCN(C)C)c2c(c1O)SSSSS2 [Compound 1, Isolissoclinotoxin B]
- effect on p53 levels ([1]; RPE cells, at 1 µM): did not increase p53 levels
- toxicity to RPE cells ([1]; at 10 µM): toxic

SMILES: COc1cc(CCN)c2c(c1OC)SSSSS2 [Compound 2, varacin]
- activity in Hdm2 assay (Hdm2 [2]): very little activity
- effect on cellular p53 and Hdm2 levels ([1]; RPE cells): no discernable cellular effects

SMILES: COc1c(C)c(CCN(C)C)c2c(c1OC)SSSSS2 [Compound 3, N,N-dimethyl-5-methylvaracin]
- activity in Hdm2 assay (Hdm2 [2]): very little activity
- effect on cellular p53 and Hdm2 levels ([1]; RPE cells): no discernable cellular effects

SMILES: CSC1=C(CCN)c2nc3ccccc3c3ccnc(c23)C1=O [Compound 4, Diplamine B]
- effect on cellular Hdm2 [3]: increased Hdm2; also recorded: stabilized Hdm2 in MEFs
- stability [4]: fairly unstable and degraded over time
- effect on cellular p53 and Hdm2 levels ([1]; RPE cells): increased p53 and Hdm2 in cells in a dose-dependent manner
- concentration exhibiting greatest increase in p53 and Hdm2 ([1]; RPE cells): 10 µM

SMILES: NCCc1c2c(c3nccc4c3c1Nc1ccccc1-4)OCS2 [Compound 5, Lissoclinidine B]
- IC50 (Hdm2 [2]): 98.1 ± 6 µM
- effect on cellular Hdm2 [3]: increased Hdm2; also recorded: stabilized Hdm2 in MEFs
- effect on p53 degradation / p53 level (p53 in U2OS cells): blocked p53 degradation in a dose-dependent manner; also recorded: inhibits Hdm2-mediated p53 degradation
- ubiquitylated forms of p53 (p53 in U2OS cells): absent
- effect on ALLN-induced ubiquitylated p53 [5]: prevented the accumulation of ALLN-induced ubiquitylated p53
- luciferase activity (p53-dependent transactivation) [6]: dose-dependent increase in luciferase activity; also recorded: activates p53 transcription
- cell death (RPE cells): no effect
- cell death (RPE-E1A cells): clear dose-dependent increase in cell death; also recorded: selectively kills transformed cells
- cell death (C8 cells [7]): marked increase in cell death; also recorded: selectively kills cells expressing wild-type p53
- cell death (A9 cells): relatively resistant
- PARP cleavage (apoptosis) (C8 cells [8]): cleavage of the poly (ADP-ribose) polymerase (PARP) was observed; also recorded: induces apoptosis in C8 cells
- p53-dependent killing [9]: p53-dependent killing
- effect on cellular p53 and Hdm2 levels ([1]; RPE cells): increased p53 and Hdm2 in cells in a dose-dependent manner
- concentration exhibiting greatest increase in p53 and Hdm2 ([1]; RPE cells): 10 µM

SMILES: c1ccc2c3ccn4cc5c(cc4c-3nc2c1)CCCC5 [sempervirine]
- inhibition of auto-ubiquitylation of Hdm2 (Hdm2 [10]): inhibits auto-ubiquitylation of Hdm2
